Assay [1] can be described thus: Her2 expression decrease, cell viability multiplex – SKBR3 breast tumor cells, AlphaScreen, ATP viability, primary screen (AID 461;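 active = Her2 level under about 52% in both replicate screens, with viability over 70% of control, limit read from the data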;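 for Her2 level: lower value means less Her2 protein in the cells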;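 for viability: percent of carrier control wells set as 100% viability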). As to conditions: SKBR3 Her2 protein level, 18-24 h, measured here: SKBR3 viability, ATP luminescence, at 10 µM. (In general: In Alpha technology, singlet oxygen from a donor bead excites a nearby acceptor bead.)
Assay [2] addresses Receptor tyrosine-protein kinase erbB-2 (Homo sapiens) (UniProt P04626). The assay is described as above. As to conditions: 18-24 h, at 10 µM, stronger effect = lower value.
Assay [3] is described as follows: reduced viability of SK-BR-3 breast cancer cells – cell-based, 24 h, human, pilot screen (AID 572).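 Note: compound exposure lasted between 18 and 24 h rather than exactly 24 h; 100% = carrier-treated control wells.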 As to conditions: SK-BR-3 viability, CellTiter-Glo luminescence, at 10 µM, stronger effect = lower value.
The nature of assay [4]: HUVEC growth inhibition – cell-based, human, primary screen (AID 575;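 active = viability at or below 30% in both replicate assays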;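 note: 100% = median of untreated cell wells with 0.1% DMSO on each plate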). To be noted: HUVEC proliferation, CellTiter-Glo luminescence, 72 h; at 10 µM; stronger effect = lower value. In a few lines:
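Assay system: Primary human umbilical vein endothelial cells | Quantity: 1250 cells per well | Medium: Supplemented EBM, 2% fetal bovine serum | Detection: CellTiter-Glo luminescence measuring cellular ATP | Read-out: % viability vs DMSO wells | Plate: Collagen-coated 384-well format | Times: 72 h exposure, 37 °C, 5% CO2, 30 min RT equilibration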
(In general: ATP-based viability assays read luminescence as a measure of living cells.)

A short description of assay [5]: H69AR cell proliferation blockers – human, duplicate replicates, primary screen (AID 580;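 active = viability at or under a set limit in both replicates, limit being median viability minus 3 SD, cut at about 48% in these data, passing the limit was not always enough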;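 note: 100% = mean luminescence of untreated wells and 0% = no signal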). To be noted: H69AR lung tumor cells viability, ATP luminescence, 72 h; at 10 µM; stronger effect = lower value.
Assay [6] can be described thus: MRP1 drug-resistance reversers in H69AR cells – cell-based, doxorubicin co-treatment, pilot screen (AID 601;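 active = viability loss from added drug above about 55%, and viability with drug at most 40%, in both replicates, limit read from the data, passing the limit was not always enough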). As to conditions: CellTiter-Glo, 72 h, at 10 µM; for differential viability (reversal): stronger effect = higher value.
Assay [7] can be described thus: yeast transport mutant growth inhibition pilot in 384-well plates, post-Golgi transport modulator project (AID 636; in the data active = inhibition above about 31%). As to conditions: absorbance 615 nm, about 18 h, stronger effect = higher value.
Assay [8] can be described thus: growth suppression of yeast trafficking mutant, preliminary HTS, modulators of trafficking downstream of Golgi apparatus project, 1536-format plate, OD 615 nm (AID 637; in the data active = inhibition above about 30%). As to conditions: yeast transport mutant growth, absorbance 615 nm, 18 h; stronger effect = higher value.
Where [9] appears, read: H69AR cells + 2 uM doxorubicin, measured here: viability with 2 uM doxorubicin, stronger effect = lower value.
The mark [10] stands for this setting: H69AR cells, compound alone cytotoxicity.

The results in this text go back to PubChem BioAssay.

Activity calls are given as the source filed them.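 Rule for the calls, unless noted: active = viability at or below 10% of carrier control in both of two separate runs; inconclusive = viability at or below 10% in only one of the two runs; inactive = the rest.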

The term viability denotes a read-out of living cells in per cent, often relative to untreated cells. A word on the inhibition: it is the relative decrease from the control value, in per cent.

Receptor tyrosine-protein kinase erbB-2 (Homo sapiens), sequence (P04626 whole entry, looked up): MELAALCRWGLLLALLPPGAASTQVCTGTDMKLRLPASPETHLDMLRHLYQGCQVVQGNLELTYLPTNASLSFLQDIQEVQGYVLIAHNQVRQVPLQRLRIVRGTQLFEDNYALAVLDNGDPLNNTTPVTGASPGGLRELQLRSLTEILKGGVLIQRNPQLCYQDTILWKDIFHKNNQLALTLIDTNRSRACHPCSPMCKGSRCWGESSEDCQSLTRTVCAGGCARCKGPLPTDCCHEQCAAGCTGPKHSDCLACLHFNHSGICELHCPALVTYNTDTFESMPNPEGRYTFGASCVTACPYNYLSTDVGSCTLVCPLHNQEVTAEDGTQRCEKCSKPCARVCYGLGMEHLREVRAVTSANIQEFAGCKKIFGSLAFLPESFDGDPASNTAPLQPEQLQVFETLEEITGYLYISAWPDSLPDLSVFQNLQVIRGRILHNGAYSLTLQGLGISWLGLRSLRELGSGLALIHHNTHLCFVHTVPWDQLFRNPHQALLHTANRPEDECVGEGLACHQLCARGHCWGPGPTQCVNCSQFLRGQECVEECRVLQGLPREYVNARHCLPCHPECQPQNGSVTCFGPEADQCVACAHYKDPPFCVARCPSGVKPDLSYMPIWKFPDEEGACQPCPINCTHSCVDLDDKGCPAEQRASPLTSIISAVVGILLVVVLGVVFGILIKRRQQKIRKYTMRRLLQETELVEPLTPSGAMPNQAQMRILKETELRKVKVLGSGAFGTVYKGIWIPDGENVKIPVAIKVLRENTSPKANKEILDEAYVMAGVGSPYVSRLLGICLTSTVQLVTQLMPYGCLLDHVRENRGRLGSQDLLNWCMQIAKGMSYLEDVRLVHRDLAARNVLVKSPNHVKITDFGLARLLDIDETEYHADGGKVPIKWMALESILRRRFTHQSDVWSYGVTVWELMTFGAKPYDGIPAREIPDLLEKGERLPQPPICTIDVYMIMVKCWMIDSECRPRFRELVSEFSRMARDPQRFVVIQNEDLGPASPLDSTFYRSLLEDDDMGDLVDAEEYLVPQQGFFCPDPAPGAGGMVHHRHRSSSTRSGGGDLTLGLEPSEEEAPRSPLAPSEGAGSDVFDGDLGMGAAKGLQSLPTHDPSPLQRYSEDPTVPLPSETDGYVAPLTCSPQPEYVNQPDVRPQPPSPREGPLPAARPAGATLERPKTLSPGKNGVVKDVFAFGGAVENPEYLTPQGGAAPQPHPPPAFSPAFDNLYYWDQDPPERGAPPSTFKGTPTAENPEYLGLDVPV

As to `CCOC(=O)N1CCN(c2ncnc3c2[nH]c2ccc(OC)cc23)CC1`, the viability is 97.5% in assay [1]; 97.5% (inactive) in assay [3]; 72.4% (inactive) in assay [4]; 81.3% (inactive) in assay [5]; 77.9% in assay [6] (setting [9]); 81.3% in assay [6] (setting [10]). Besides, the Her2 level in assay [2] is 79% (inactive). The differential viability (reversal) in assay [6] (H69AR cells + 2 uM doxorubicin) is 3.37% (inactive). For the same compound, the values for the inhibition in assay [7] and in assay [8] were -3.6% (inactive) and -5.65% (inactive), respectively.
In the case of `O=C(CSc1nnc(-c2ccccc2Cl)n1Cc1ccco1)Nc1ccc2c(c1)OCCO2`, the viability was 83.5% in assay [1]; 83.5% (inactive) in assay [3]; 93.9% (inactive) in assay [4]; 77.7% (inactive) in assay [5]; 90.5% in assay [6] (setting [9]); 77.7% in assay [6] (setting [10]). Moreover, the Her2 level in assay [2] was 80% (inactive). In addition, the differential viability (reversal) in assay [6] (H69AR cells + 2 uM doxorubicin) is -12.8% (inactive). The inhibition was -3.07% (inactive) in assay [7] and -4.75% (inactive) in assay [8].
For `Cc1cc(C)n(-c2ccc(C(=O)Oc3ccc4c(c3)OCO4)cc2)n1`, the viability in assay [1] was 80%; in assay [3], 80% (inactive); in assay [4] it was 92.3% (inactive); in assay [5] it was 90.7% (inactive); in assay [6] (setting [9]) it was 88%; in assay [6] (setting [10]) it was 90.7%. Also, in assay [2], the Her2 level is 83.5% (inactive). Moreover, in assay [6] (H69AR cells + 2 uM doxorubicin), the differential viability (reversal) was 2.71% (inactive). For the same compound, the figures for the inhibition in assay [7] and in assay [8] were -4.13% (inactive) and -1.11% (inactive), respectively.
As for `O=C(Nc1ccc(S(=O)(=O)NC2CCCC2)cc1)c1cnccn1`, the viability in assay [1] is 92%; in assay [3], 92% (inactive); in assay [4], 104% (inactive); in assay [5], 93.7% (inactive); in assay [6] (setting [9]) it was 91.2%; in assay [6] (setting [10]), 93.7%. Also, in assay [2], the Her2 level was 82.5% (inactive). The differential viability (reversal) in assay [6] (H69AR cells + 2 uM doxorubicin) is 2.56% (inactive). The inhibition was -2.5% (inactive) in assay [7] and -4% (inactive) in assay [8].
With `O=C1C2C3C=CC(C3)C2C(=O)N1Cc1ccccc1` (stereo not given), the viability in assay [1] is 93.5%; in assay [3], 93.5% (inactive); in assay [4], 116% (inactive); in assay [5], 89.6% (inactive); in assay [6] (setting [9]), 80.3%; in assay [6] (setting [10]), 89.6%. Moreover, the Her2 level in assay [2] is 114% (inactive). In addition, in assay [6] (H69AR cells + 2 uM doxorubicin), the differential viability (reversal) is 9.27% (inactive). In addition, the inhibition in assay [7] is -3.47% (inactive); in assay [8], 2.95% (inactive).
In the case of `Cc1nc(-c2cccc(N)c2)cs1`, the viability in assay [1] was 103%; in assay [3], 103% (inactive); in assay [4] it was 84.3% (inactive); in assay [5], 103% (inactive); in assay [6] (setting [9]), 96.8%; in assay [6] (setting [10]), 103%. Also, the Her2 level in assay [2] was 94.5% (inactive). For the same compound, the differential viability (reversal) in assay [6] (H69AR cells + 2 uM doxorubicin) is 6.14% (inactive). For the same compound, the inhibition in assay [7] is -1.33% (inactive); in assay [8], -2.3% (inactive).
`C=CCSc1nc2c(c(=O)[nH]c(=O)n2C)n1C(C)C`: the viability in assay [1] is 85.5%; in assay [3], 85.5% (inactive); in assay [4], 88.9% (inactive); in assay [5], 106% (inactive); in assay [6] (setting [9]), 88.2%; in assay [6] (setting [10]) it was 106%. In assay [2], the Her2 level is 89% (inactive). For the same compound, the differential viability (reversal) in assay [6] (H69AR cells + 2 uM doxorubicin) was 17.9% (inactive). In addition, the inhibition is -2.63% (inactive) in assay [7] and -1.64% (inactive) in assay [8].
Consider `CCCN(CCC)C(=O)C1CCN(c2cc(C)nc3c(-c4ccc(OC)c(OC)c4)c(C)nn23)CC1`, for which the viability in assay [1] was 81.5%; in assay [3] it was 81.5% (inactive); in assay [4], 58.1% (inactive); in assay [5], 69.1% (inactive); in assay [6] (setting [9]), 25%; in assay [6] (setting [10]), 69.1%. Further, the Her2 level in assay [2] was 88% (inactive). The differential viability (reversal) in assay [6] (H69AR cells + 2 uM doxorubicin) is 44% (inactive). In addition, the inhibition was -0.13% (inactive) in assay [7] and -5.08% (inactive) in assay [8].
With `COc1cc2nc(C3CCC3)n(NC(=O)C3CCCC(OC)C3)c(=O)c2cc1OC` (stereo not given), the viability in assay [1] is 100%; in assay [3], 100% (inactive); in assay [4], 117% (inactive); in assay [5] it was 92.2% (inactive); in assay [6] (setting [9]), 97.5%; in assay [6] (setting [10]), 92.2%. The Her2 level in assay [2] is 110% (inactive). Besides, the differential viability (reversal) in assay [6] (H69AR cells + 2 uM doxorubicin) was -5.31% (inactive). The figures for the inhibition in assay [7] and in assay [8] were -9.86% (inactive) and -0.67% (inactive), respectively.
As for `COc1ccc(C(=O)Nc2ccc(S(=O)(=O)NC(C)=O)cc2)cc1`, the viability in assay [1] is 120%; in assay [3], 120% (inactive); in assay [4], 96.5% (inactive); in assay [5], 93.1% (inactive); in assay [6] (setting [9]) it was 98.8%; in assay [6] (setting [10]), 93.1%. Besides, the Her2 level in assay [2] was 100% (inactive). Moreover, the differential viability (reversal) in assay [6] (H69AR cells + 2 uM doxorubicin) was -5.71% (inactive). Also, the inhibition in assay [7] was -4.13% (inactive); in assay [8], -2.26% (inactive).
On to `Cn1cnnc1SCC(=O)NCc1cccc(C(F)(F)F)c1`, for which the viability is 88% in assay [1]; 88% (inactive) in assay [3]; 102% (inactive) in assay [4]; 94.3% (inactive) in assay [5]; 93.8% in assay [6] (setting [9]); 94.3% in assay [6] (setting [10]). In addition, the Her2 level in assay [2] was 97.5% (inactive). For the same compound, in assay [6] (H69AR cells + 2 uM doxorubicin), the differential viability (reversal) is 0.52% (inactive). For the same compound, the inhibition in assay [7] is -5.53% (inactive); in assay [8], -1.43% (inactive).
Consider `CC(=O)N1CCN(c2ccc(N=Cc3c(O)n(Cc4ccccc4)c(=O)[nH]c3=O)cc2)CC1`, for which the viability in assay [1] is 89%; in assay [3], 89% (inactive); in assay [4] it was 83.5% (inactive); in assay [5] it was 94.6% (inactive); in assay [6] (setting [9]), 98.2%; in assay [6] (setting [10]) it was 94.6%. Besides, the Her2 level in assay [2] was 87.5% (inactive). Besides, the differential viability (reversal) in assay [6] (H69AR cells + 2 uM doxorubicin) was -3.64% (inactive). For the same compound, the values for the inhibition in assay [7] and in assay [8] were -0.91% (inactive) and 0.95% (inactive), respectively.
With `Cc1ccc(C)c(-n2c(CNC(=O)c3ccco3)nnc2SCC(=O)Nc2nnc(C)s2)c1`, the viability in assay [1] was 100%; in assay [3] it was 100% (inactive); in assay [4], 104% (inactive); in assay [5], 96.6% (inactive); in assay [6] (setting [9]) it was 90.7%; in assay [6] (setting [10]), 96.6%. Moreover, in assay [2], the Her2 level is 94% (inactive). Besides, the differential viability (reversal) in assay [6] (H69AR cells + 2 uM doxorubicin) is 5.91% (inactive). Moreover, the inhibition in assay [7] was -5.6% (inactive); in assay [8] it was 3.5% (inactive).
